The results in this text go back to ChEMBL document CHEMBL4011589, “Discovery of novel furanone derivatives as potent Cdc7 kinase inhibitors” (Eur J Med Chem, 2017).

Each structure is given as a SMILES string. Bounds are passed on as bounds.

Data set [1] addresses CDC7/DBF4 (Cell division cycle 7-related protein kinase/Activator of S phase kinase) (Homo sapiens, UniProt O00311). Nature of the data set: Inhibition of recombinant human Cdc7 (1 to 574 residues)/human N-terminal GST-tagged ASK (1 to 674 residues) expressed in baculovirus expression system using FITC-labeled MCM2 peptide as substrate measured after 5 hrs in presence of 5 uM ATP. In short, it runs like this: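 Cdc7 enzymatic assay with 5 µM ATP. IC50 values are the mean of duplicate measurements.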

Data set [2] in a line: Stability in human liver microsomes assessed as compound remaining at 1 uM in presence of NADPH after 30 mins by LC-MS/MS analysis. It counts as ADME, microsome. Conditions: read-out: Stability. In short, it runs like this:
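Human liver microsomes are incubated with compound for 30 min. The read-out is the percentage of parent compound remaining.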

Data set [3] is described as follows: Stability of the compound under basic condition. It counts as physicochemical.
For data set [4], the species on record is Mus musculus. Briefly: Stability in mouse liver microsomes assessed as compound remaining at 1 uM in presence of NADPH after 30 mins by LC-MS/MS analysis.
In data set [5] the target is CDC7/DBF4 (Cell division cycle 7-related protein kinase/Activator of S phase kinase) (Homo sapiens) (UniProt Q9UBU7+O00311). Briefly: Ratio of IC50 for recombinant human Cdc7 (1 to 574 residues)/human N-terminal GST-tagged ASK (1 to 674 residues) expressed in baculovirus expression system in presence of […] to IC50 for recombinant human Cdc7 (1 to 574 residues)/human N-terminal GST-tagged ASK (1 to 674 residues) expressed in baculovirus expression system in presence of 5 uM ATP.

Data set [6] can be described thus: Stability of the compound in 50% KOH. It counts as physicochemical.

As to `O=C(O)C1=C(Nc2ccccc2)O/C(=C\c2c[nH]c3ncccc23)C1=O`, in data set [1], the IC50 was found to be 9.9 nM.
For `CCOC(=O)C1=C(Nc2ccccc2)S/C(=C\c2c[nH]c3ncccc23)C1=O`, the half-inhibitory concentration (IC50) in data set [1] was > 10000 nM.
On to `CCOC(=O)C1=C(Nc2ccc(OC)cc2)O/C(=C\c2c[nH]c3ncccc23)C1=O`, for which, in data set [1], the IC50 came to 4.9 nM. Besides, in data set [2], the remaining at 0.5 h, 1 µM was 33%.
As to `NC(=O)C1=C(Nc2ccccc2)O/C(=C\c2c[nH]c3ncccc23)C1=O`, the 50% inhibitory concentration (IC50) in data set [1] was > 10000 nM.
As for `CCOC(=O)C1=C(Nc2ccc(F)cc2)O/C(=C\c2c[nH]c3ncccc23)C1=O`, the IC50 in data set [1] is 4.3 nM. In addition, in data set [2], the remaining at 0.5 h, 1 µM came out at 52%.
`CCOC(=O)C1=C(Nc2ccccc2)O/C(=C\c2c[nH]c3ncccc23)C1=O`: the Stability result in data set [3] is “Stable”; in data set [6], “Unstable”. The remaining at 0.5 h, 1 µM in data set [4] came to 7.9%; in data set [2], 23%. Moreover, in data set [1], the half-inhibitory concentration (IC50) lay in the range of 3.3 to 3.8 nM. In data set [5], the Ratio IC50 was found to be 21.
Consider `CCOC(=O)C1=C(Nc2ccccc2)O/C(=C\c2ccc3c(c2)OCO3)C1=O`, for which the IC50 in data set [1] amounted to 3200 nM.
As for `CCOC(=O)C1=C(Nc2ccccc2)O/C(=C\c2c[nH]c3ncc(Cl)cc23)C1=O`, in data set [1], the IC50 came to 44 nM.
For `CCNC(=O)C1=C(Nc2ccccc2)O/C(=C\c2c[nH]c3ncccc23)C1=O`, the IC50 in data set [1] is 1600 nM.
Turning to `O=C1C(C(=O)N2CCCCC2)=C(Nc2ccccc2)O/C1=C\c1c[nH]c2ncccc12`, in data set [1], the IC50 turned out to be 890 nM.
As to `CCOC(=O)C1=C(Nc2ccccc2)O/C(=C\c2ccc(O)c(C)c2)C1=O`, the IC50 in data set [1] came to 1200 nM.
